Experimental data: PMC6148440 (Journal of Medicinal Chemistry, 2018)
Values joined by “and” are separate entries in the source; they are usually repeats but may differ in a detail not shown here. Identical values can stand only once.

What was measured:
[1] = tested on: P. falciparum; conditions: read-out: concentration inhibiting 50% growth of P. falciparum; cited from earlier work
[2] = tested on: bloodstream forms of T. brucei brucei; test: In vitro antitrypanosomal activity, bloodstream forms; format: cell-based, T. brucei brucei S427 (S16); conditions: for IC50: Trypanosoma brucei, 72 h, read-out: IC50 parasite T. brucei; for SI T. brucei: selectivity index IC50(MRC-5)/IC50(parasite)
Procedure, shortened: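 Bloodstream forms were kept in HMI-9 with 10% hiFBS at 37 °C, 5% CO2. Parasites at 1 × 10^4/mL were exposed to increasing compound concentrations for 72 h under the same conditions. Proliferation was read by alamarBlue fluorescence (excitation 550, emission 590 nm), and IC50 was derived from this.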

[3] = Calculated LD50 on mice, extrapolated from zebrafish embryo LC50; conditions: mouse
[4] = tested on: L. major promastigotes; test: In vitro antileishmanial activity, promastigote drug susceptibility; format: cell-based, L. major (MHOM/IL/80/Friedlin); conditions: for SI L. major: selectivity index IC50(MRC-5)/IC50(parasite)
Procedure, shortened: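 Promastigotes at 1 × 10^6/mL were cultured in modified RPMI-1640 with 10% hiFBS. They were exposed to increasing compound concentrations for 72 h at 28 °C. Proliferation was measured by MTT, with absorbance read at 540 nm.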

[5] = tested on: P. falciparum; test: In vitro antimalarial activity, [3H]-hypoxanthine incorporation; format: cell-based, P. falciparum (3D7 strain)
Procedure, shortened: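 Infected erythrocytes were used at 1.5% final hematocrit and 0.6% parasitemia in RPMI 1640 with 10% AB human serum. Compounds were dissolved in DMSO and diluted in medium, with final DMSO ≤0.25%. After 48 h at 37 °C, 0.6 μCi [3H]-hypoxanthine was added per well for 18 h. Cells were harvested onto glass-fibre filters for scintillation counting. Uninfected-erythrocyte background was subtracted, and IC50 was taken as 50% growth inhibition.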

[6] = tested on: HT-29, MCF-7, and HeLa cancer cells; conditions: cited from earlier work
[7] = Acute toxicity assay on zebrafish embryos; format: in vivo, zebrafish (Danio rerio), strain AB; conditions: AB, zebrafish, in vivo
Procedure, shortened: (§1)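 Embryos of strain AB were collected in E3 medium and sorted at 3 hpf, with 20 healthy embryos per condition. Medium was replaced by compound in 0.1% DMSO/E3, made from a 100 mM DMSO stock, at five log concentrations, either 0.01–100 μM or 0.1 μM–1 mM. Embryos were held at 28.5 °C from 3 to 96 hpf, and coagulated eggs were removed at 24 h. LC50 came from a sigmoidal fit of mortality. Controls were 0.1% DMSO in triplicate (repeat if mortality >20%) and DEAB at 0.1 μM–1 mM.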

[8] = tested on: zebrafish embryos; test: Acute toxicity assay on zebrafish embryos; format: in vivo, zebrafish (Danio rerio), strain AB; conditions: zebrafish embryos, 96 hpf; mortality score >20% assumed as the effect
Procedure, shortened: as §1

[9] = tested on: MRC-5 human nontumoral lung cell line; conditions: read-out: IC50 MRC-5; MRC-5 control cell line, MTT, 72 h; cited from earlier work

Compound	IC50 [2]	LD50 [3]	SI T. brucei [2]	SI L. major [4]	also measured
Cc1oc2nc1-c1nc(co1)-c1nc(co1)-c1nc(co1)-c1nc(co1)-c1nc(co1)C1=NC(CS1)c1nc-2c(C)o1 (centres unmarked) [telomestatin]	–	–	–	–	IC50 [1]: 35000 nM
Cc1ccc(C(=O)Nc2ccc(S(=O)(=O)O)c3cc(S(=O)(=O)O)cc(S(=O)(=O)O)c23)cc1NC(=O)c1cccc(NC(=O)Nc2cccc(C(=O)Nc3cc(C(=O)Nc4ccc(S(=O)(=O)O)c5cc(S(=O)(=O)O)cc(S(=O)(=O)O)c45)ccc3C)c2)c1 [suramin, reference compound]	38 ± 3 nM	–	–	–	–
CCCNc1cc2c3c(ccc4c3c1C(=O)N(CCCN(C)C)C4=O)C(=O)N(CCCN(C)C)C2=O [Compound 7, NDI-prop]	9 ± 1 nM	330 µmol/kg and 178 mg/kg	40.0	10.6	–
CC(=O)N[C@@H]1[C@@H](O)[C@H](O)[C@@H](CO)O[C@H]1n1cc(CNc2cc3c4c(ccc5c4c2C(=O)N(CCCN(C)C)C5=O)C(=O)N(CCCN(C)C)C3=O)nn1 [Compound 2, β-glcNAc-NDI]	–	> 630 µmol/kg and > 607 mg/kg	–	–	–
C[C@H]1O[C@@H](n2cc(CNc3cc4c5c(ccc6c5c3C(=O)N(CCCN(C)C)C6=O)C(=O)N(CCCN(C)C)C4=O)nn2)[C@H](O)[C@@H](O)[C@@H]1O [Compound 3, β-6dglc-NDI]	–	170 µmol/kg and 154 mg/kg	–	–	–
CN(C)CCCN1C(=O)c2ccc3c4c(c(NCc5cn(CCO[C@@H]6O[C@H](CO)[C@@H](O)[C@H](O)[C@H]6O)nn5)cc(c24)C1=O)C(=O)N(CCCN(C)C)C3=O [Compound 6, β-glcC2-NDI]	17 ± 9 nM	> 630 µmol/kg and > 609 mg/kg	41.8	1.3	fold more active than compound 1 against P. falciparum [5]: 5 fold; fold more active than compound 1, antitumor activity [6]: approximately 10 fold
CN(C)CCCN1C(=O)c2ccc3c4c(c(NCc5cn([C@@H]6O[C@H](CO)[C@@H](OC7O[C@H](CO)[C@@H](O)[C@H](O)[C@H]7O)[C@H](O)[C@H]6O)nn5)cc(c24)C1=O)C(=O)N(CCCN(C)C)C3=O.O=C(O)C(F)(F)F.O=C(O)C(F)(F)F (stereo partly drawn) [Compound 4, β-malt-NDI]	99 ± 10 nM	190 µmol/kg and 206 mg/kg	20.6	2.2	SI P. falciparum ([5]; selectivity index IC50(MRC-5)/IC50(parasite)): 5.5; LC50 at 96 hpf [7]: 190000 nM; NOEC [8]: 100 µM; IC50 ([4]; Leishmania major, 72 h, read-out: IC50 parasite L. major): 921 ± 51 nM; IC50 [9]: 2040 ± 50 nM
C[n+]1ccc(-c2c3nc(c(-c4cc[n+](C)cc4)c4ccc([nH]4)c(-c4cc[n+](C)cc4)c4nc(c(-c5cc[n+](C)cc5)c5ccc2[nH]5)C=C4)C=C3)cc1 [TMPyP4, reference compound]	–	–	–	–	IC50 [1]: 5000 nM; IC50 [9]: > 25000 nM
CN(C)CCCN1C(=O)c2ccc3c4c(c(NCc5cn(CCO[C@H]6O[C@H](CO)[C@@H](O)[C@H](O)[C@@H]6O)nn5)cc(c24)C1=O)C(=O)N(CCCN(C)C)C3=O [Compound 5, α-manC2-NDI]	–	> 630 µmol/kg and > 609 mg/kg	–	–	–
